From PMC8380758 (ACS chemical biology, 2021)
Changes are numbered by the printed parent chain. No end group written: not given here.

T1: GST–PHD1 D292N (KDM5A S287–K347) (UniProt P29375 287-347, D292N)
T1 sequence (looked up): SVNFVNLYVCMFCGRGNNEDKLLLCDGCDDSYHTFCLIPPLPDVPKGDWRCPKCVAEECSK

T2: GST–PHD1 WT (KDM5A S287–K347) (UniProt P29375 287-347)
T2 sequence (looked up): T1 sequence (looked up) with N6D

T3: PHD1 domain of histone demethylase KDM5A (S287–E344) (UniProt P29375 287-344, 15N- or 13C-,15N-labeled)
T3 sequence (looked up): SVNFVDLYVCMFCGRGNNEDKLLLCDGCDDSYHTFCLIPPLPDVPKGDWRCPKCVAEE

T4: GST–PHD1 V330A (KDM5A S287–K347) (UniProt P29375 287-347, V330A)
T4 sequence (looked up): T1 sequence (looked up) with N6D, V44A

T5: GST–PHD1 Y294A (KDM5A S287–K347) (UniProt P29375 287-347, Y294A)
T5 sequence (looked up): T1 sequence (looked up) with N6D, Y8A


Experiments:
[1] = tested on: PHD1 (S287–E344) of KDM5A; test: 2D 1H,15N HSQC NMR peptide titration; format: binding; settings: 200 μM 15N-labeled PHD1, 298 K, pH 7.5
Summary of the method: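 15N-labelled KDM5A PHD1 (S287–E344) from GST fusion, GST removed by TEV, then Ni-resin pass and gel filtration. […] Buffer was 50 mM HEPES, NaCl, 0.5 mM TCEP, 0.1 mM ZnCl2, pH 7.5, 5% D2O, 298 K. CSP = √[(ΔH² + (0.2ΔN)²)/2].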

PHD1KDM5B = settings: ref [13],[14]; cited from earlier work
GST–PHD1 (KDM5A) Y294F = test: Fluorescence polarization binding, Y294F mutant; settings: FP, H3K4 10mer peptides
[2] = molecular target: T1, GST–PHD1 D292N (KDM5A S287–K347); test: fluorescence polarisation
[3] = molecular target: T2, GST–PHD1 WT (KDM5A S287–K347); test: fluorescence polarisation
[4] = molecular target: T3, PHD1 domain of histone demethylase …; test: NMR titration
[5] = molecular target: T4, GST–PHD1 V330A (KDM5A S287–K347); test: fluorescence polarisation
[6] = molecular target: T5, GST–PHD1 Y294A (KDM5A S287–K347); test: fluorescence polarisation

Row | Molecule | interaction strength indicated by slow–intermediate exchange [1] | Kd (PHD1KDM5B) [µM] | impact of mutation on binding (GST–PHD1 (KDM5A) Y294F) | binding result [2] | binding result [3] | binding result [4] | binding result [5] | binding result [6]
1 | H3 10mer: H3 10mer (A1–S10) | low–micromolar affinity |  |  |  |  |  |  | 
2 | H3K4me1: H3K4me1 10mer peptide | strong interactions, comparable to those with unmodified H3 |  |  |  |  |  |  | 
3 | H3K4me2: H3K4me2 10mer peptide |  | > 80 | minimal impact on binding |  |  |  |  | 
4 | H3K4me3: H3K4me3 10mer peptide |  | > 80 | minimal impact on binding |  |  |  |  | 
5 | ARTKQTARKS (peptide, UniProt P68431 2-11, looked up) [histone H3 10mer peptide (A1–S10), unmodified] |  |  |  | binds | binds | binds |  | 
6 | ARTK(Me3)QTARKS (peptide, UniProt P68431 2-11, looked up) [histone H3K4me3 10mer peptide] |  |  |  | binds | binds | binds | binds | binds
7 | ARTK(Me)QTARKS (peptide, UniProt P68431 2-11, looked up) [histone H3K4me1 10mer peptide] |  |  |  | binds | binds | binds | binds | binds
8 | ARTK(Me2)QTARKS (peptide, UniProt P68431 2-11, looked up) [histone H3K4me2 10mer peptide] |  |  |  | binds | binds | binds | binds | binds
